# Experimental data from ChEMBL document CHEMBL2150954, “A novel, unusually efficacious duocarmycin carbamate prodrug that releases no residual byproduct” (J Med Chem, 2012).
# pIC50: −log10 of the molar value. Activity calls are given as the source filed them. The rule behind the calls is not given here.
# Key:
# L1210 [1] = assay: Cytotoxicity against mouse L1210 cells; type: functional, cell-based
# L1210 [2] = assay: Antitumor activity against mouse L1210 cells xenografted in DBA/2J mouse assessed as mean survival days at 100 ug/kg, ip administered on day 1, 5 and 9 relative to control; type: functional
# L1210 [3] = assay: Antitumor activity against mouse L1210 cells xenografted in DBA/2J mouse assessed as disease cure at 500 […], ip administered on day 1, 5 and 9 measured up to 250 days; type: functional, organism-based
# L1210 [4] = assay: Antitumor activity against mouse L1210 cells xenografted in DBA/2J mouse assessed as mean survival days at 500 ug/kg, ip administered on day 1, 5 and 9 relative to control; type: functional
# Outline: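 Syngeneic L1210 cells (1 × 10⁶) given ip to B6D2F1 mice on day 0. Ten mice per group, randomised to vehicle control or treatment. Compound given in 100% DMSO ip on days 1, 5 and 9, with daily monitoring. T/C = total survival days of treated group ÷ total survival days of control × 100.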
# L1210 [5] = assay: Antitumor activity against mouse L1210 cells xenografted in DBA/2J mouse assessed as mean survival days at 60 ug/kg, ip administered on day 1, 5 and 9 relative to control; type: functional
# L1210 [6] = assay: Antitumor activity against mouse L1210 cells xenografted in DBA/2J mouse assessed as disease cure at 60 […], ip administered on day 1, 5 and 9 measured up to 250 days; type: functional, organism-based
# L1210 [7] = assay: Antitumor activity against mouse L1210 cells xenografted in DBA/2J mouse assessed as disease cure at 100 […], ip administered on day 1, 5 and 9 measured up to 250 days; type: functional, organism-based
# L1210 [8] = assay: Antitumor activity against mouse L1210 cells xenografted in DBA/2J mouse assessed as disease cure at 250 […], ip administered on day 1, 5 and 9 measured up to 250 days; type: functional, organism-based
# L1210 [9] = assay: Antitumor activity against mouse L1210 cells xenografted in DBA/2J mouse assessed as mean survival days at 250 ug/kg, ip administered on day 1, 5 and 9 relative to control; type: functional
# [10] = Half life in human plasma at 1 ug/mL at pH 7 by HPLC analysis; type: ADME, cell-free
# L1210 [11] = assay: Antitumor activity against mouse L1210 cells xenografted in DBA/2J mouse assessed as mean survival days at 300 ug/kg, ip administered on day 1, 5 and 9 relative to control; type: functional
# L1210 [12] = assay: Antitumor activity against mouse L1210 cells xenografted in DBA/2J mouse assessed as disease cure at 1000 […], ip administered on day 1, 5 and 9 measured up to 250 days; type: functional, organism-based
# L1210 [13] = assay: Antitumor activity against mouse L1210 cells xenografted in DBA/2J mouse assessed as disease cure at 3000 […], ip administered on day 1, 5 and 9 measured up to 250 days; type: functional, organism-based
# [14] = Drug degradation in phosphate buffer assessed as cleavage over 4 weeks; type: physicochemical; details: 672 h
# L1210 [15] = assay: Antitumor activity against mouse L1210 cells xenografted in DBA/2J mouse assessed as mean survival days at 9000 ug/kg, ip administered on day 1, 5 and 9 relative to control; type: functional
# L1210 [16] = assay: Antitumor activity against mouse L1210 cells xenografted in DBA/2J mouse assessed as disease cure at 300 […], ip administered on day 1, 5 and 9 measured up to 250 days; type: functional, organism-based
# [17] = Chemical stability of the compound in 1:1 of TFA/CH2Cl2-4N HCl/EtOAc solution up to 72 hrs; type: physicochemical; details: buffer
# L1210 [18] = assay: Antitumor activity against mouse L1210 cells xenografted in DBA/2J mouse assessed as mean survival days at 1000 ug/kg, ip administered on day 1, 5 and 9 relative to control; type: functional
# Nucleic Acid = assay: Binding affinity to w794 DNA assessed as DNA alkylation by cell-free assay; type: nucleic-acid assay
# [19] = Fraction unbound in human plasma incubated over 48 hrs; type: ADME, cell-free
# L1210 [20] = assay: Antitumor activity against mouse L1210 cells xenografted in DBA/2J mouse assessed as disease cure at 9000 […], ip administered on day 1, 5 and 9 measured up to 250 days; type: functional, organism-based
# L1210 [21] = assay: Antitumor activity against mouse L1210 cells xenografted in DBA/2J mouse assessed as mean survival days at 3000 ug/kg, ip administered on day 1, 5 and 9 relative to control; type: functional
# [22] = Half life in calf serum at 2 uM by RP-HPLC analysis; type: ADME, cell-free, Bos taurus; details: cattle
# [23] = Chemical stability of the compound in Et3N/CH2Cl2 solution after 48 hrs; type: physicochemical
# [24] = Chemical stability of the compound in NaHCO3/THF solution after 2 hrs; type: physicochemical
# [25] = Drug degradation in NaHCO3/1:1 of THF:H2O solution assessed as hydrolysis after 2 hrs; type: physicochemical; details: NaHCO3 in 1:1 THF:H2O solution; read-out: Drug degradation
# [26] = Chemical stability of the compound in Et3N/CH2Cl2 solution after 2 hrs; type: physicochemical
# [27] = Drug degradation in NaHCO3/THF solution assessed as hydrolysis after 48 hrs; type: physicochemical; details: read-out: Drug degradation
# [28] = Drug degradation in NaHCO3/MeOH solution assessed as hydrolysis after 48 hrs; type: physicochemical; details: read-out: Drug degradation
# [29] = Drug degradation in NaHCO3/1:1 of THF:H2O solution assessed as hydrolysis after 48 hrs; type: physicochemical; details: NaHCO3 in 1:1 THF:H2O solution; read-out: Drug degradation
# [30] = Drug degradation in NaHCO3/1:1 of DMF:H2O solution assessed as hydrolysis after 2 hrs; type: physicochemical; details: NaHCO3 in 1:1 DMF:H2O solution; read-out: Drug degradation
# [31] = Drug degradation in 1:1 of TFA/CH2Cl2-4N HCl/EtOAc solution assessed as cleavage of Boc protecting group; type: physicochemical; details: buffer
# [32] = Chemical stability of the compound in NaHCO3/THF solution after 24 hrs; type: physicochemical
# [33] = Drug degradation in NaHCO3/1:1 of THF:H2O solution assessed as hydrolysis after 24 hrs; type: physicochemical; details: NaHCO3 in 1:1 THF:H2O solution; read-out: Drug degradation
# [34] = Chemical stability of the compound in Et3N/CH2Cl2 solution after 24 hrs; type: physicochemical
# [35] = Drug degradation in NaHCO3/1:1 of DMF:H2O solution assessed as hydrolysis after 48 hrs; type: physicochemical; details: NaHCO3 in 1:1 DMF:H2O solution; read-out: Drug degradation
# [36] = Chemical stability in MeOH after 48 hrs in presence of 100 equiv BnSH and BnOH; type: physicochemical
# Outline: (§1)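 Compound exposed to 100 equiv each of BnSH and BnOH in MeOH or THF at 23 °C for 48 h and monitored for cleavage.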
# [37] = Chemical stability of the compound in DMAP/CH2Cl2 solution after 2 hrs; type: physicochemical
# [38] = Drug degradation in DMAP/CH2Cl2 solution assessed as hydrolysis after 48 hrs; type: physicochemical; details: read-out: Drug degradation
# [39] = Chemical stability of the compound in DMAP/CH2Cl2 solution after 24 hrs; type: physicochemical
# [40] = Chemical stability in THF after 48 hrs in presence of 100 equiv BnSH and BnOH; type: physicochemical; outline: as §1
# [41] = Drug degradation in NaHCO3/1:1 of DMF:H2O solution assessed as hydrolysis after 24 hrs; type: physicochemical; details: NaHCO3 in 1:1 DMF:H2O solution; read-out: Drug degradation
# [42] = Drug degradation in NaHCO3/MeOH solution assessed as hydrolysis after 2 hrs; type: physicochemical; details: read-out: Drug degradation
# [43] = Drug degradation in MeOH after 24 hrs in presence of 100 equiv BnNH2; type: physicochemical
# [44] = Drug degradation in NaHCO3/MeOH solution assessed as hydrolysis after 24 hrs; type: physicochemical; details: read-out: Drug degradation
# [45] = Chemical stability in THF after 24 hrs in presence of BnNH2; type: physicochemical
# [46] = Chemical stability of the compound in 1:1 of TFA/CH2Cl2-4N HCl/EtOAc solution for 48 hrs; type: physicochemical; details: buffer
compound,measurement,setting,value
O=C1Nc2cccc3c4c(cc(c23)O1)N(C(=O)c1cc2cc(NC(=O)c3cc5ccccc5[nH]3)ccc2[nH]1)C[C@@H]4CCl,pIC50,L1210 [1],7.40
O=C(Nc1ccc2[nH]c(C(=O)N3C[C@@H](CCl)c4c3cc(O)c3ccccc43)cc2c1)c1cc2ccccc2[nH]1 [SECO-CBI-INDOLE],T/C,L1210 [2],36%
same,Activity,L1210 [3],inactive
same,T/C,L1210 [4],17%
same,T/C,L1210 [5],197%
same,Activity,L1210 [6],inactive
same,Activity,L1210 [7],inactive
same,Activity,L1210 [8],inactive
same,T/C,L1210 [9],21%
CCN(CC)c1ccc2cc(C(=O)Nc3ccc4[nH]c(C(=O)N5C[C@@H](CCl)c6c5cc(OC(=O)Nc5ccccc5)c5[nH]cc(C)c65)cc4c3)oc2c1 [CARZELESIN],half-life at 1 ug/mL,[10],< 1 h
Nc1cccc2c1C(=O)C=C1N(C(=O)c3cc4cc(NC(=O)c5cc6ccccc6[nH]5)ccc4[nH]3)CC3CC123 (racemic),pIC50,L1210 [1],9.68
O=C1Nc2cccc3c4c(cc(c23)O1)N(C(=O)c1cc2cc(NC(=O)c3cc5ccccc5[nH]3)ccc2[nH]1)C[C@H]4CCl,T/C,L1210 [11],140%
same,Activity,L1210 [12],inactive
same,pIC50,L1210 [1],8.18
same,Activity,L1210 [13],inactive
same,Drug degradation,[14],Not Active
same,T/C,L1210 [15],>980%
same,Activity,L1210 [16],inactive
same,Stability,[17],Stable
same,T/C,L1210 [18],>275%
same,Activity,Nucleic Acid,inactive
same,fraction unbound at 48 h,[19],0.05
same,Activity,L1210 [20],Active
same,T/C,L1210 [21],>310%
COc1c(O)c2c(c3cc(C(=O)N4CCc5c4c(O)c(OC)c4[nH]c(C(=O)N6C[C@@H]7C[C@]78C6=CC(=O)c6[nH]cc(C)c68)cc54)[nH]c13)CCN2C(N)=O,pIC50,L1210 [1],10.70
Br.COC(=O)c1c(C)[nH]c2c(OC(=O)N3CCN(C)CC3)cc3c(c12)[C@H](CBr)CN3C(=O)c1cc2cc(OC)c(OC)c(OC)c2[nH]1 [PIBROZELESIN HYDROBROMIDE],half-life at 2 µM,[22],20 h
CC(C)(C)OC(=O)N1C[C@H](CCl)c2c1cc1c3c(cccc23)NC(=O)O1,pIC50,L1210 [1],5.24
CC(C)(C)OC(=O)N1C[C@@H](CCl)c2c1cc1c3c(cccc23)NC(=O)O1,Stability,[23],Stable
same,Stability,[24],Stable
same,pIC50,L1210 [1],5.31
same,degraded at 2 h,[25],< 4%
same,Stability,[26],Stable
same,degraded at 48 h,[27],7%
same,degraded at 48 h,[28],100%
same,degraded at 48 h,[29],9%
same,degraded at 2 h,[30],7%
same,Drug degradation,[31],Active
same,Stability,[32],Stable
same,degraded at 24 h,[33],4%
same,Stability,[34],Stable
same,degraded at 48 h,[35],19%
same,Stability,[36],Stable
same,Stability,[37],Stable
same,degraded at 48 h,[38],12%
same,Stability,[39],Stable
same,Stability,[40],Stable
same,degraded at 24 h,[41],12%
same,degraded at 2 h,[42],18%
same,Drug degradation,[43],Active
same,degraded at 24 h,[44],74%
same,Stability,[45],Stable
same,Stability,[46],Stable
